Assay results from different studies.
Lines come from different studies, so protocols differ.
ADORA1: Adenosine receptor A1 (ADORA1, Homo sapiens, UniProt P30542)
ache: Acetylcholinesterase (ache, Electrophorus electricus, UniProt O42275)
CARM1: Histone-arginine methyltransferase CARM1 (CARM1, Homo sapiens, UniProt Q86X55)

Compound | target | assay | system | setting | inhibition [%]
O[C@@H]1[C@H](O)CO[C@H]1n1cnc2c(NCc3cccc(I)c3)nc(Cl)nc21 | ADORA1 | ligand displacement, radioligand |  | 10 µM, cell membranes | < 10
O=C(c1ccc(F)cc1)N(Cc1ccccc1)C1CCCCC1 | ADORA1 | cell-free assay |  | 10 µM | 8
COc1ccc2[nH]cc(/C=C/c3ccc(O)cc3)c2c1 | Amyloid-beta precursor protein, monomer (APP, Homo sapiens, UniProt P05067) | amyloid aggregation, inhibitor, fluorescence |  | 25 µM | 44
COc1cc(NC(C)=O)c(Cl)cc1C(=O)Nc1nccs1 | ADORA1 | cell-free assay |  | 10 µM | 25.2
COc1cc2c(cc1OC)C(=O)N(CC1CCNCC1)C2 | ache | enzyme activity, inhibitor |  | 1 µM | 2.49
C1=CSC(=C2SC=CS2)S1 | Ubiquitin carboxyl-terminal hydrolase 5 (USP5, Homo sapiens, UniProt P45974) | enzyme activity, inhibitor |  | 17 µM | 54
CC/C(=N\NC(=O)NCc1cccc(O)c1)c1ccc(O)c(C)c1O | Ribosomal protein S6 kinase beta-2 (RPS6KB2, Homo sapiens, UniProt Q9UBS0) | enzyme activity, inhibitor |  | 0.1 µM | 22.7
O[C@@H]1[C@H](O)CO[C@H]1n1cnc2c(NCc3cccc(F)c3)nc(Cl)nc21 | ADORA1 | ligand displacement, radioligand |  | 10 µM, cell membranes | 10
O=C(NC1C2CCN(CC2)C1Cc1cccnc1)c1cc2ccccc2o1 (centres unmarked) | 5-hydroxytryptamine receptor 3A (Htr3a, Mus musculus, UniProt P23979) | ligand displacement, radioligand |  | 10 µM | 59
O=C1N=C(N2CCCCN2)S/C1=C\c1ccc(F)cc1O | Neuromedin-K receptor (TACR3, Homo sapiens, UniProt P29371) | ligand displacement, radioligand |  | 10 µM | < 10
COc1cc2c(cc1OC)C(=O)N(Cc1cccc(N3CCCCC3)n1)C2 | ache | enzyme activity, inhibitor |  | 1 µM | 18.8
CCN1CCN(Cc2ccc(NC(=O)c3ccc(C)c(Oc4ccnc5[nH]ccc45)c3)cc2C(F)(F)F)CC1 | Serine/threonine-protein kinase/endoribonuclease IRE1 (ERN1, Homo sapiens, UniProt O75460) | target engagement in cells, inhibitor, chemoproteomics | Huh-7 | 1 µM | -16.7
COc1cc2c(cc1OC)C(=O)N(CC1CCN(Cc3ccccc3)CC1)C2 | ache | enzyme activity, inhibitor |  | 1 µM | 20.4
Nc1ncnc2c1ncn2[C@@H]1O[C@H](CSCCNC(=O)NCc2ccccc2)[C@@H](O)[C@H]1O | CARM1 | enzyme activity, inhibitor, radiometric |  | 10 µM | > 95
COc1cc2c(cc1OC)C(=O)N(CC1CCN(CC3CCNC3)CC1)C2 (centres unmarked) | ache | enzyme activity, inhibitor |  | 1 µM | 4.86
CCN(c1cc(C#CCN2CCOCC2)cc(C(=O)NCc2c(C)cc(C)[nH]c2=O)c1C)[C@H]1CC[C@H](N(C)CCOC)CC1 | CARM1 | enzyme activity, inhibitor |  | 1 µM | -3
COc1cc2c(cc1OC)C(=O)N(Cc1ccncc1)C2 | ache | enzyme activity, inhibitor |  | 1 µM | 2.62
c1cc2cc(C3=NCCN3)ccc2cc1C1=NCCN1 | Rac GTPase-activating protein 1 (Homo sapiens, UniProt Q9H0H5) | enzyme activity, inhibitor, ADP detection |  | 10 µM | 50.4
COc1cc2c(cc1OC)C(=O)N(CC1CCN(Cc3cccnc3)CC1)C2 | ache | enzyme activity, inhibitor |  | 1 µM | -0.52
O[C@@H]1[C@H](O)CO[C@H]1n1cnc2c(NCc3cccc(Br)c3)nc(Cl)nc21 | ADORA1 | ligand displacement, radioligand |  | 10 µM, cell membranes | < 10
